Test results from ChEMBL document CHEMBL4364329, “Prodrug Activation by a Viral Protease: Evaluating Combretastatin Peptide Hybrids To Selectively Target Infected Cells” (ACS Med Chem Lett, 2019).
Non-standard residues stand in square brackets, D forms with d. Residues, ends and D or L forms follow the SMILES beside them. ξ: configuration not given here. *: point of attachment. X1 = COc1ccc(/C=C\c2cc(OC)c(OC)c(OC)c2)cc1N*; 2Abz = Nc1ccccc1C(=O)O; ξNle = CCCCC(N)C(=O)O; Bz = O=C(c1ccccc1)*

How the values were obtained:
[1] = Cytotoxicity against human HuH7 cells assessed as reduction in cell viability measured after 24 hrs by cell titer blue assay; format: cell-based, Huh-7
[2] = tested on: dengue virus type 2; assay: Antiviral activity against wild type Dengue virus serotype 2 infected in human HuH7 cells assessed as reduction in viral titer at 25 uM measured after 24 hrs by Cell-Titer Glo luminescent assay relative to control; format: functional; conditions: Huh-7, 24 h
How it was run: (§1)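 Cells treated 24 h before titer readout; virus-containing supernatant split into duplicates, plaques counted and averaged, reduction calculated versus untreated blank; single-point experiment.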

[3] = target: T1, Genome polyprotein (dengue virus type 2, UniProt P29990); assay: Prodrug activation assessed as Dengue virus serotype 2 NS2B-NS3 protease expressed in Escherichia coli BL21 lambda (DE3) cells-mediated compound hydrolysis in TRIS buffer at pH 9 at 500 uM incubated for 2 hrs by HPLC-UV analysis; conditions: dengue virus type 2, pH 9, 2 h
How it was run: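 DENV protease at 1 μM with substrate at 500 μM in pH 9 buffer, incubated 2 h at 37 °C; fraction hydrolysed determined, triplicate wells.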

[4] = tested on: HeLa; assay: Ratio of compound CC50 to CA4 CC50 for human HeLa cells measured after 72 hrs by cell titer blue assay; format: ADME, cell-based
[5] = Cytotoxicity against human HuH7 cells assessed as reduction in cell viability measured after 72 hrs by cell titer blue assay; format: cell-based, Huh-7
[6] = Ratio of compound CC50 to CA4 CC50 for human HuH7 cells measured after 72 hrs by cell titer blue assay; format: ADME, cell-based, Huh-7
[7] = tested on: Zika virus; assay: Antiviral activity against Zika virus infected in human HuH7 cells assessed as reduction in viral titer at 5 uM measured after 24 hrs by Cell-Titer Glo luminescent assay relative to control; format: functional; conditions: Huh-7, 24 h
How it was run: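 Readout began after 24 h. This was a single-point experiment. Virus-containing supernatant was aliquoted in duplicate, plaques were counted and averaged, and reduction was calculated against an untreated blank.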

[8] = Cytotoxicity against human HeLa cells assessed as reduction in cell viability measured after 72 hrs by cell titer blue assay; format: cell-based
[9] = target: T1, Genome polyprotein; assay: Inhibition of Dengue virus serotype 2 NS2B-NS3 protease expressed in Escherichia coli BL21 lambda (DE3) cells preincubated with enzyme for 15 mins followed by 2-Abz-Nle-Lys-Arg-Arg-Ser-(3-NO2)-Tyr-NH2 FRET substrate addition measured for 15 mins by fluorescence analysis
[10] = target: Trypsin (Homo sapiens, UniProt P07477+P07478+P35030); assay: Prodrug activation assessed as trypsin (unknown origin)-mediated compound hydrolysis in TRIS buffer at pH 9 at 100 uM incubated for 2 hrs; format: protein assay; conditions: pH 9, 2 h
[11] = tested on: Zika virus; assay: Antiviral activity against Zika virus infected in human HuH7 cells assessed as reduction in viral titer at 50 uM measured after 24 hrs by Cell-Titer Glo luminescent assay relative to control; format: functional; conditions: Huh-7, 24 h; how it was run: as §1
[12] = target: T1, Genome polyprotein; assay: Inhibition of Dengue virus NS2B-NS3 protease using FRET Abz-Nle-Lys-Arg-Arg-Ser-3-(NO2)Tyr as substrate
[13] = tested on: Huh-7; assay: Cytotoxicity against human HuH7 cells assessed as cell doubling time by cell titer blue assay; format: cell-based
[14] = tested on: HeLa; assay: Cytotoxicity against human HeLa cells assessed as cell doubling time by cell titer blue assay; format: cell-based
[15] = tested on: dengue virus type 2; assay: Antiviral activity against wild type Dengue virus serotype 2 infected in human HuH7 cells assessed as reduction in viral titer measured after 24 hrs by Cell-Titer Glo luminescent assay; format: functional, organism-based; conditions: Huh-7, 24 h
[16] = tested on: Huh-7; assay: Cytotoxicity against human HuH7 cells assessed as induction of mitosis after 24 hrs; format: cell-based; conditions: huh-7, 24 h

Row | Structure (SMILES) | CC50 at 24 h [1] [nM] | inhibition at 25 µM [2] [%] | Drug metabolism [3] | Ratio [4] | CC50 at 72 h [5] [nM] | selectivity ratio at 72 h [6] | inhibition at 5 µM [7] [%] | CC50 at 72 h [8] [nM] | IC50 [9] [nM] | Drug metabolism [10] | inhibition at 50 µM [11] [%] | IC50 [12] [nM] | Time [13] [h] | Time [14] [h] | EC50 [15] [nM] | Activity [16]
1 | COc1ccc(/C=C\c2cc(OC)c(OC)c(OC)c2)cc1N | > 100000 | 66 | Metabolite_Notdetected | 20 to 2000 | 3.93 | 20 to 2000 | 84 | 1.47 |  |  |  |  |  |  |  | 
2 | COc1ccc(/C=C\c2cc(OC)c(OC)c(OC)c2)cc1NC(=O)[C@H](CO)NC(=O)[C@H](CCCNC(=N)N)NC(=O)[C@H](CCCCN)NC(=O)c1ccccc1 | 77900 | 61 | 6.3% | 20 to 2000 | 134 | 20 to 2000 |  | 61.8 |  |  |  |  |  |  |  | 
3 | COc1ccc(/C=C\c2cc(OC)c(OC)c(OC)c2)cc1NC(=O)CNC(=O)[C@H](CCCNC(=N)N)NC(=O)[C@H](CCCNC(=N)N)NC(=O)c1ccccc1 | 88600 | 84 | 39% | 20 to 2000 | 26.6 | 20 to 2000 |  | 7.2 |  |  |  |  |  |  |  | 
4 | COc1ccc(/C=C\c2cc(OC)c(OC)c(OC)c2)cc1NC(=O)CNC(=O)[C@H](CCCNC(=N)N)NC(=O)[C@H](CCCCN)NC(=O)c1ccccc1 | > 100000 | 53 | 32% | 20 to 2000 | 172 | 20 to 2000 |  | 78.2 |  |  |  |  |  |  |  | 
5 | COc1ccc(/C=C\c2cc(OC)c(OC)c(OC)c2)cc1NC(=O)CN | 173000 | 69 | Metabolite_Notdetected | 20 to 2000 | 26.9 | 20 to 2000 |  | 37.7 |  |  |  |  |  |  |  | 
6 | COc1ccc(/C=C\c2cc(OC)c(OC)c(OC)c2)cc1NC(=O)[C@H](CO)NC(=O)[C@H](CCCNC(=N)N)NC(=O)[C@H](CCCNC(=N)N)NC(=O)c1ccccc1 | > 100000 | 51 | 3.4% | 20 to 2000 | 23.1 | 20 to 2000 |  | 29.2 | 25000 | Metabolite_Detected | 92 |  |  |  |  | 
7 | COc1ccc(/C=C\c2cc(OC)c(OC)c(OC)c2)cc1NC(=O)CCNC(=O)[C@H](CCCNC(=N)N)NC(=O)[C@H](CCCNC(=N)N)NC(=O)c1ccccc1 | 190000 | 57 | 6.7% | 20 to 2000 | 156 | 20 to 2000 |  | 952 |  |  |  |  |  |  |  | 
8 | COc1ccc(/C=C\c2cc(OC)c(OC)c(OC)c2)cc1NC(=O)[C@H](C)N | 123000 | 64 | Metabolite_Notdetected | 20 to 2000 | 6.03 | 20 to 2000 |  | 6.69 |  |  |  |  |  |  |  | 
9 | COc1ccc(/C=C\c2cc(OC)c(OC)c(OC)c2)cc1NC(=O)[C@H](C)NC(=O)[C@H](CCCNC(=N)N)NC(=O)[C@H](CCCNC(=N)N)NC(=O)c1ccccc1 | 111000 | 57 | 36% | 20 to 2000 | 191 | 20 to 2000 |  | 65.7 |  |  |  |  |  |  |  | 
10 | COc1ccc(/C=C\c2cc(OC)c(OC)c(OC)c2)cc1NC(=O)[C@H](C)NC(=O)[C@H](CCCNC(=N)N)NC(=O)[C@H](CCCCN)NC(=O)c1ccccc1 | > 100000 | 69 | 5.2% | 20 to 2000 | 71.6 | 20 to 2000 |  | 24.6 |  |  |  |  |  |  |  | 
11 | COc1ccc(/C=C\c2cc(OC)c(OC)c(OC)c2)cc1NC(=O)[C@H](CCCNC(=N)N)NC(=O)[C@@H](N)CCCNC(=N)N |  |  |  |  |  |  |  |  |  |  |  | 6300 |  |  |  | 
12 | COc1ccc(/C=C\c2cc(OC)c(OC)c(OC)c2)cc1NC(=O)CNC(=O)CNC(=O)[C@H](CCCNC(=N)N)NC(=O)[C@H](CCCNC(=N)N)NC(=O)c1ccccc1 (Bz-RRGG-X1) | 59700 | 55 | 42% | 20 to 2000 | 24 | 20 to 2000 |  | 19.5 |  | Metabolite_Detected |  |  |  |  |  | 
13 | CCCCC(NC(=O)c1ccccc1N)C(=O)N[C@@H](CCCCN)C(=O)N[C@@H](CCCNC(=N)N)C(=O)N[C@@H](CCCNC(=N)N)C(=O)N[C@@H](CO)C(=O)N[C@@H](Cc1ccc(O)cc1)C(N)=O (stereo partly drawn) (H-[2Abz][ξNle]KRRSY-NH2) |  |  | 94% |  |  |  |  |  |  |  |  |  |  |  |  | 
14 | COc1ccc(/C=C\c2cc(OC)c(OC)c(OC)c2)cc1O [COMBRETASTATIN A4] | 38300 |  | Metabolite_Notdetected |  | 1.05 |  | 70 | 0.428 |  |  |  |  | 48 | 24 | 870 | Toxic
